Experiment [1] has as its system HOS. As to the kind of experiment: Effective dose required for inhibitory activity against HOS human tumor cell line; Not active. It counts as functional, cell-based. The essentials: (§1)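 Human tumor lines were grown in RPMI-1640 with 25 mM HEPES, 0.25% sodium bicarbonate, 10% FBS and 100 µg/mL kanamycin. KB-VIN is a vincristine-resistant KB subline, and PTX10 is a 1A9 subline with mutated β-tubulin. Trypsinized cells (1500–7500/well) got compound from DMSO stock for 3 days continuous. Cells were fixed with cold 50% TCA, stained with 0.4% SRB, and read at 562 nm. ED50 is the 50% growth-reduction concentration; not active means ≤5% inhibition at the top concentration.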

Experiment [2] has as its system 1A9/ptx-10. As to the kind of experiment: Percent inhibition against PTX10 human tumor cell line at >10 ug/mL. It counts as functional.
In the next experiment the test system is A549. As to the kind of experiment: Effective dose required for inhibitory activity against A549 human tumor cell line. The experiment is classed as functional. The following applies: read-out: ED50 (the source's name). The essentials: as §1
The subject of experiment [3] is CAKI-1. As to the kind of experiment: Effective dose required for inhibitory activity against CAK1 human tumor cell line; Not active. The experiment is classed as functional, cell-based. In short, it runs like this: as §1
The test system of experiment [4] is SK-MEL-2. As to the kind of experiment: Effective dose required for inhibitory activity against SK-MEL-2 human tumor cell line; Not active. It counts as functional, cell-based. In short, it runs like this: as §1
A further experiment concerns 1A9. As to the kind of experiment: Effective dose required for inhibitory activity against 1A9 human tumor cell line. The experiment is classed as functional. The following applies: read-out: ED50 (the source's name). The essentials:
as §1

The test system of experiment [5] is MCF7. The experiment in a line: Effective dose required for inhibitory activity against MCF-7 human tumor cell line. It counts as functional. The following applies: read-out: ED50 (the source's name). In short, it runs like this:
as §1

The next experiment deals with PC-3. As to the kind of experiment: Effective dose required for inhibitory activity against PC-3 human tumor cell line. The experiment is classed as functional. As to conditions: read-out: ED50 (the source's name). The essentials: as §1
Experiment [6] has as its system KB. As to the kind of experiment: Effective dose required for inhibitory activity against KB-VIN human tumor cell line. It counts as functional. As to conditions: read-out: ED50 (the source's name). The essentials: as §1
Experiment [7] relates to KB. The experiment in a line: Effective dose required for inhibitory activity against KB human tumor cell line. It counts as functional. As to conditions: read-out: ED50 (the source's name). In short, it runs like this:
as §1

In another experiment the test system is HCT-8. The experiment in a line: Effective dose required for inhibitory activity against HCT-8 human tumor cell line. The following applies: read-out: ED50 (the source's name). It counts as functional. The essentials: as §1
For experiment [8], the system named is HOS. As to the kind of experiment: Effective dose required for inhibitory activity against HOS human tumor cell line. The experiment is classed as functional. As to conditions: read-out: ED50 (the source's name). The essentials:
as §1

Experiment [9] deals with SK-MEL-2. As to the kind of experiment: Effective dose required for inhibitory activity against SK-MEL-2 human tumor cell line. It counts as functional. The following applies: read-out: ED50 (the source's name). The essentials: as §1
Experiment [10] has as its system MCF7. The experiment in a line: Percent inhibition against MCF-7 human tumor cell line at <5 ug/mL. The experiment is classed as functional.
Experiment [11] relates to 1A9/ptx-10. The experiment in a line: Effective dose required for inhibitory activity against PTX10 human tumor cell line. It counts as functional. The following applies: read-out: ED50 (the source's name). In short, it runs like this: as §1
For experiment [12], the system named is CAKI-1. The experiment in a line: Effective dose required for inhibitory activity against CAK1 human tumor cell line. The experiment is classed as functional. As to conditions: read-out: ED50 (the source's name). In short, it runs like this:
as §1

Converted amounts (≈) assume the structure as drawn. The source made the active and inactive calls.

Our source for the NA, Inhibition and EC50 values is ChEMBL document CHEMBL1145845, “Acetogenins as selective inhibitors of the human ovarian 1A9 tumor cell line” (2003).

Regarding `CCCCCCCCCCCC[C@H](O)[C@@H]1CC[C@@H]([C@@H](O)CCCCC(=O)CCCCCC2CC(CC(C)=O)C(=O)O2)O1` (stereo partly drawn) [ISOANNONACINONE], the NA result in the experiment on HOS [1], in the experiment on CAKI-1 [3] and in the experiment on SK-MEL-2 [4] was “inactive” throughout. Moreover, the Inhibition (as a rule, the change of the read-out against control, counted positive when it falls) with 1A9/ptx-10 [2] worked out at 19%. Further, the EC50 in the experiment on A549 is greater than 20 µg/mL; with 1A9 it was 2.2 µg/mL (≈ 3.7 µM); with MCF7 [5], greater than 20 µg/mL; in the experiment with PC-3, greater than 20 µg/mL; in the experiment on KB [6], greater than 20 µg/mL; in the experiment on KB [7], greater than 20 µg/mL. For the same molecule, the EC50 in the experiment on HCT-8 was greater than 20 µg/mL.
On to `CCCCCCCCCCCCCCCCCC1OC1C1OC1CCCCCCCCC1=C[C@H](C)OC1=O` (stereo partly drawn), for which the EC50 in the experiment with HOS [8] was greater than 20 µg/mL; in the experiment with A549, greater than 20 µg/mL; in the experiment with SK-MEL-2 [9] it was greater than 20 µg/mL; with 1A9, 8.8 µg/mL (≈ 16.5 µM); in the experiment on MCF7 [5], greater than 20 µg/mL; in the experiment on PC-3, greater than 20 µg/mL. The EC50 in the experiment with KB [6], with KB [7] and in the experiment on HCT-8 was greater than 20 µg/mL each time. Besides, the Inhibition with 1A9/ptx-10 [2] came out at 15%. The NA entry in the experiment with CAKI-1 [3] is “inactive”.
Turning to `CCCCCCCCCCCC[C@H](O)[C@@H]1CC[C@@H]([C@@H](O)CCCCCCC(O)CCCCC[C@@H](O)CC2=C[C@H](C)OC2=O)O1` (stereo partly drawn) [ANNOMONTACIN], the Inhibition in the experiment on MCF7 [10] turned out to be 51%. The EC50 with HOS [8] was determined as 14.1 µg/mL (≈ 22.6 µM); in the experiment on 1A9/ptx-10 [11], 6.8 µg/mL (≈ 10.9 µM); in the experiment with A549, 11.8 µg/mL (≈ 18.9 µM); in the experiment with SK-MEL-2 [9] it was 14.1 µg/mL (≈ 22.6 µM); with 1A9, 0.078 µg/mL (≈ 0.125 µM); in the experiment on PC-3 it was 9.2 µg/mL (≈ 14.7 µM). Moreover, the EC50 stood at 13.7 µg/mL (≈ 21.9 µM) in the experiment on KB [6], 15.3 µg/mL (≈ 24.5 µM) in the experiment with CAKI-1 [12], 9.2 µg/mL (≈ 14.7 µM) with KB [7] and 13.7 µg/mL (≈ 21.9 µM) in the experiment with HCT-8.
For `CCCCC(O)C(O)C/C=C\CC[C@H](O)[C@@H]1CC[C@@H](CCCCCCCCCCCC[C@H](O)CC2=C[C@H](C)OC2=O)O1` (stereo partly drawn), in the experiment with HOS [1], the NA result was “inactive”. Also, the Inhibition in the experiment on 1A9/ptx-10 [2] was 25%. In addition, the EC50 with A549 was greater than 20 µg/mL; with SK-MEL-2 [9], greater than 20 µg/mL; in the experiment on 1A9, 0.87 µg/mL (≈ 1.46 µM); in the experiment with MCF7 [5], 14.3 µg/mL (≈ 24 µM); in the experiment on PC-3 it was greater than 20 µg/mL; in the experiment with KB [6] it was greater than 20 µg/mL. Also, the EC50 in the experiment on CAKI-1 [12], in the experiment with KB [7] and in the experiment with HCT-8 was greater than 20 µg/mL each time.
As for `CCCCCC[C@@H](O)CCC[C@H](O)[C@@H]1CC[C@@H]([C@H](O)CC[C@@H](O)[C@@H]2CC[C@@H](CCCCCCCCCC3=C[C@@H](C)OC3=O)O2)O1` [Squamostatin-A], the EC50 in the experiment with HOS [8] is greater than 20 µg/mL; in the experiment with A549 it was greater than 20 µg/mL; in the experiment with 1A9, 0.0087 µg/mL (≈ 0.0136 µM); with MCF7 [5], 8 µg/mL (≈ 12.5 µM); with PC-3, greater than 20 µg/mL; in the experiment with KB [6], greater than 20 µg/mL. Besides, the EC50 in the experiment on CAKI-1 [12], with KB [7] and in the experiment on HCT-8 was greater than 20 µg/mL in each case. In addition, the Inhibition with 1A9/ptx-10 [2] is given as 40%. The NA result in the experiment on SK-MEL-2 [4] was “inactive”.
Consider `CCCCCCCCCCCCCC[C@@H](O)[C@H]1CC[C@H]([C@H](O)CCCCC(O)CCCCCC(O)CC2=C[C@H](C)OC2=O)O1` (stereo partly drawn), for which the EC50 stood at 13.6 µg/mL (≈ 21.8 µM) in the experiment on HOS [8]; 7.2 µg/mL (≈ 11.5 µM) in the experiment with 1A9/ptx-10 [11]; 11.5 µg/mL (≈ 18.4 µM) in the experiment with A549; 15 µg/mL (≈ 24 µM) with SK-MEL-2 [9]; 0.5 µg/mL (≈ 0.8 µM) in the experiment on 1A9; 5.6 µg/mL (≈ 8.96 µM) in the experiment with MCF7 [5]. For the same molecule, the EC50 with PC-3 was found to be 12.2 µg/mL (≈ 19.5 µM); with KB [6] it was 13.3 µg/mL (≈ 21.3 µM); in the experiment with CAKI-1 [12], 16 µg/mL (≈ 25.6 µM); with KB [7], 9 µg/mL (≈ 14.4 µM); in the experiment with HCT-8 it was 12.7 µg/mL (≈ 20.3 µM).
Turning to `CCCCCC(O)C(O)CCCCCC[C@@H](O)[C@H]1CC[C@H](CCCCCCCCCC[C@@H](O)CC2=C[C@H](C)OC2=O)O1` (stereo partly drawn) [MURICIN A], the EC50 with HOS [8] turned out to be 18.4 µg/mL (≈ 30.8 µM); with 1A9/ptx-10 [11], 8.2 µg/mL (≈ 13.7 µM); with A549 it was 16.8 µg/mL (≈ 28.1 µM); with SK-MEL-2 [9], 18 µg/mL (≈ 30.2 µM); in the experiment with 1A9 it was 0.33 µg/mL (≈ 0.553 µM); in the experiment with MCF7 [5], 6 µg/mL (≈ 10.1 µM). Also, the EC50 in the experiment on PC-3 was 14.1 µg/mL (≈ 23.6 µM); in the experiment on KB [6], 15 µg/mL (≈ 25.1 µM); in the experiment with CAKI-1 [12], greater than 20 µg/mL; in the experiment on KB [7], 12.8 µg/mL (≈ 21.4 µM); with HCT-8 it was 15 µg/mL (≈ 25.1 µM).
Take `CCCCCCCCC[C@H](O)[C@@H]1CC[C@@H]([C@@H]2CC[C@@H](CCCCCCCCCC[C@H](O)CC3=C[C@H](C)OC3=O)O2)O1`: the EC50 amounted to 16 µg/mL (≈ 27.6 µM) in the experiment on HOS [8]; 17.2 µg/mL (≈ 29.7 µM) with A549; 15.3 µg/mL (≈ 26.4 µM) in the experiment with SK-MEL-2 [9]; 1.93 µg/mL (≈ 3.33 µM) in the experiment on 1A9; 7.6 µg/mL (≈ 13.1 µM) in the experiment with MCF7 [5]; 14.5 µg/mL (≈ 25 µM) in the experiment with PC-3. The EC50 in the experiment on KB [6] was greater than 20 µg/mL; in the experiment on CAKI-1 [12], 17.8 µg/mL (≈ 30.7 µM); in the experiment on KB [7] it was 13.5 µg/mL (≈ 23.3 µM); in the experiment on HCT-8, 13.8 µg/mL (≈ 23.8 µM). Also, the Inhibition with 1A9/ptx-10 [2] is given as 30%.
